{"data": "Results of several laboratories", "target": "Serine/threonine-protein kinase Sgk1 (SGK1, Homo sapiens, UniProt O00141)", "note": "Each line is one published result; the experiments were not run side by side."}
{"SMILES": "CNC(=O)c1cc(Oc2ccc(NC(=O)Nc3ccc(Cl)c(C(F)(F)F)c3)cc2)ccn1", "test": "enzyme activity, inhibitor", "conditions": "10 µM", "quantity": "inhibition", "result": "-21%"}
{"SMILES": "CNCc1ccc(-c2cc(-c3nc(-c4ccc(S(=O)(=O)C(C)C)cc4)cnc3N)on2)cc1", "test": "enzyme activity, inhibitor", "conditions": "2 µM", "quantity": "inhibition", "result": "0%"}
{"SMILES": "Cc1ccc(Nc2nccc(N(C)c3ccc4c(C)n(C)nc4c3)n2)cc1S(N)(=O)=O", "test": "enzyme activity, inhibitor", "conditions": "10 µM", "quantity": "inhibition", "result": "-2%"}
{"SMILES": "CN1CC(Oc2cnc(C#N)cc2-c2ccn3nc(NC(=O)C4CC4)cc3c2)C1", "test": "enzyme activity, inhibitor", "conditions": "1 µM", "quantity": "inhibition", "result": "3%"}
{"SMILES": "CSc1nc(C)c(-c2ccnc(Nc3ccc(N4CCOCC4)cc3)c2)[nH]1", "test": "enzyme activity, inhibitor", "conditions": "10 µM", "quantity": "inhibition", "result": "34.8%"}
{"SMILES": "N#CCCc1ccc2c(c1)-c1[nH]c3ccc([N+](=O)[O-])cc3c1CC(=O)N2", "test": "cell-free assay", "conditions": "0.5 µM", "quantity": "remaining signal", "result": "87.9%"}
{"SMILES": "Cc1cc(NC(=O)c2cccc3cc(-c4cccc5[nH]nc(N)c45)ccc23)ccc1F", "test": "enzyme activity, inhibitor", "conditions": "0.1 µM", "quantity": "activity vs control", "result": "87%"}
{"SMILES": "O=C(Nc1cnn(-c2csc(C(=O)NC3COC3)c2)c1)Nc1ccccc1Cl", "test": "enzyme activity, inhibitor", "conditions": "5 µM", "quantity": "remaining activity", "result": "93.7%"}
{"SMILES": "O=C(Nc1cnc(Oc2ccc(F)cc2)nc1)N1CCc2ncccc2[C@@H]1c1ccc(F)cc1", "test": "cell-free assay, competition with immobilised ligand", "conditions": "1 µM", "quantity": "remaining binding", "result": "75%"}
{"SMILES": "CCCOc1ccc(OC)c(F)c1C(=O)c1ccc(C(=O)N[C@@H]2CNC[C@H]2NC(=O)c2ccc3[nH]ncc3c2)cc1", "test": "enzyme activity, inhibitor", "conditions": "10 µM", "quantity": "remaining activity", "result": "1%"}
{"SMILES": "CC1=C(C#N)C(c2ccc3c(c2)c(NC(=O)c2ccccc2C)nn3C)C(C#N)=C(C)N1", "test": "cell-free assay, competition with immobilised ligand", "conditions": "1 µM", "quantity": "remaining binding", "result": "89%"}
{"SMILES": "FC(F)(F)Oc1cccc(-c2cnc3ccc(-c4ccncc4)nn23)c1", "test": "enzyme activity, inhibitor, radiometric", "conditions": "5 µM", "quantity": "activity vs control", "result": "108%"}
{"SMILES": "CSc1cccnc1N1CCN(Cc2nc3ccccc3[nH]2)CC1", "test": "cell-free assay, competition with immobilised ligand", "conditions": "1 µM", "quantity": "remaining binding", "result": "82%"}
{"SMILES": "c1nc2c(Nc3ccc4c(c3)OCCO4)nc(Nc3ccc4c(c3)OCCO4)nc2[nH]1", "test": "enzyme activity, inhibitor", "conditions": "10 µM", "quantity": "activity vs control", "result": "100%"}
{"SMILES": "CO[C@@H](C)c1c(Nc2ccc([C@@H](N(C)C(=O)C3CCS(=O)(=O)CC3)C(F)(F)F)cc2)cnc2cc(Cl)nn12", "test": "cell-free assay, competition with immobilised ligand", "conditions": "1 µM", "quantity": "remaining binding", "result": "89%"}
{"SMILES": "COc1cc2ncnc(Nc3ccc(Oc4ccccc4)cc3C)c2cc1OC", "test": "enzyme activity, inhibitor", "conditions": "1 µM", "quantity": "inhibition", "result": "8%"}
{"SMILES": "CN(C(=O)c1ccccc1)c1cc(N(C)c2ccc3c(c2)CCc2ccc(C(=O)NCCN4CCOCC4)cc2C3=O)ccc1F", "test": "cell-free assay, competition with immobilised ligand", "conditions": "1 µM", "quantity": "remaining binding", "result": "100%"}
{"SMILES": "Cc1cnc(NC2CCOCC2)nc1-n1cnc(C(=O)NC(CN)c2cc(F)cc(Cl)c2)c1 (centres unmarked)", "test": "enzyme activity, inhibitor, radiometric", "conditions": "1 µM", "quantity": "remaining activity", "result": "23%"}
{"SMILES": "O=C1CCc2cc(Nc3cc(OC4CCOCC4)c([N+](=O)[O-])cc3Cl)ccc2N1", "test": "cell-free assay, competition with immobilised ligand", "conditions": "1 µM", "quantity": "remaining binding", "result": "100%"}
{"SMILES": "CN(c1ncccc1CNc1nc(Nc2ccc3c(c2)CC(=O)N3)ncc1C(F)(F)F)S(C)(=O)=O", "test": "enzyme activity, inhibitor", "conditions": "1 µM", "quantity": "inhibition", "result": "13.4%"}
